Assay results as given in ChEMBL document CHEMBL3272013, “Synthesis and biological evaluation of substituted 2,2'-oxybis(propionic acid) derivatives and related compounds” (1976).
Where “and” joins values, the source holds several entries; their conditions need not be identical. Equal values may be shown once.

Legend:
Assay type in all cases: functional
Rattus norvegicus [1] = test: Hypolipidemic activity in albino Wistar Royal Hart rat assessed as change in plasma cholesterol level at 120 mg/kg, po for 3 days
How it was run: (§1)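 Male albino Wistar Royal Hart rats (160–180 g) were kept 7 days on drug-free ground Purina Lab Chow, then grouped six per group. Compound was given orally, once daily, for 3 or 6 days. Controls received no compound. Rats were anesthetized with sodium hexobarbital and bled from the carotid artery. Serum (1.0 ml) went into 9.0 ml 2-propanol with zeolite-copper hydroxide/Lloyd reagent, shaken 1 h. Cholesterol and triglyceride were autoanalyzed on the same sample. Change is given as % of control.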

Rattus norvegicus [2] = test: Hypolipidemic activity in albino Wistar Royal Hart rat assessed as change in plasma triglyceride level at 120 mg/kg, po for 3 days; how it was run: as §1
Rattus norvegicus [3] = test: Hypolipidemic activity in albino Wistar Royal Hart rat assessed as change in plasma triglyceride level at 250 mg/kg, po for 6 days; how it was run: as §1
Rattus norvegicus [4] = test: Hypolipidemic activity in albino Wistar Royal Hart rat assessed as change in plasma cholesterol level at 250 mg/kg, po for 6 days; how it was run: as §1
Rattus norvegicus [5] = test: Hypolipidemic activity in albino Wistar Royal Hart rat assessed as change in plasma triglyceride level at 120 mg/kg, po for 6 days; how it was run: as §1
Rattus norvegicus [6] = test: Hypolipidemic activity in albino Wistar Royal Hart rat assessed as change in plasma triglyceride level at 60 mg/kg, po for 6 days; how it was run: as §1
Rattus norvegicus [7] = test: Hypolipidemic activity in albino Wistar Royal Hart rat assessed as change in plasma cholesterol level at 60 mg/kg, po for 3 days; settings: in the assay text read “for 6 days” for “for 3 days”; how it was run: as §1
Rattus norvegicus [8] = test: Hypolipidemic activity in albino Wistar Royal Hart rat assessed as change in plasma cholesterol level at 120 mg/kg, po for 6 days; how it was run: as §1
Rattus norvegicus [9] = test: Hypolipidemic activity in albino Wistar Royal Hart rat assessed as change in plasma cholesterol level at 60 mg/kg, po for 6 days; how it was run: as §1
Rattus norvegicus [10] = test: Hypolipidemic activity in albino Wistar Royal Hart rat assessed as change in plasma triglyceride level at 60 mg/kg, po for 3 days; how it was run: as §1
Rattus norvegicus [11] = test: Hypolipidemic activity in albino Wistar Royal Hart rat assessed as change in plasma cholesterol level at 30 mg/kg, po for 6 days; how it was run: as §1
Rattus norvegicus [12] = test: Hypolipidemic activity in albino Wistar Royal Hart rat assessed as change in plasma triglyceride level at 30 mg/kg, po for 6 days; how it was run: as §1
Rattus norvegicus [13] = test: Hypolipidemic activity in albino Wistar Royal Hart rat assessed as change in plasma triglyceride level at 250 mg/kg, po for 3 days; how it was run: as §1
Rattus norvegicus [14] = test: Hypolipidemic activity in albino Wistar Royal Hart rat assessed as change in plasma cholesterol level at 250 mg/kg, po for 3 days; how it was run: as §1
Rattus norvegicus [15] = test: Hypolipidemic activity in albino Wistar Royal Hart rat assessed as change in plasma triglyceride level at 300 mg/kg, po for 6 days; how it was run: as §1
Rattus norvegicus [16] = test: Hypolipidemic activity in albino Wistar Royal Hart rat assessed as change in plasma cholesterol level at 300 mg/kg, po for 6 days; how it was run: as §1
[17] = in the assay text read “for 3 days” for “for 6 days”

Row | SMILES | Activity (Rattus norvegicus [1]) [%] | Activity (Rattus norvegicus [2]) [%] | other results
1 | CC1(C)CN(Cc2ccc(Cl)cc2)CC(C)(C)O1 | -3 | -10 | 
2 | CC(C)(O)C#CC(O)(c1ccncc1)c1ccc(Cl)cc1 (centres undefined) | 30 | 34 | 
3 | CC1(C)OC(c2ccccc2)(c2ccccc2)/C(=N\O)C1=O | -6 | -19 | 
4 | CC(C)(O)C#CC(O)(c1ccccc1)c1ccc(Cl)cc1 (centres undefined) | 48 | 3 | 
5 | O=C(c1ccccc1)N1CCC(O)(/C=C\C2(O)CCN(C(=O)c3ccccc3)CC2)CC1 | -3 | 27 | 
6 | CC1(C)OC(c2ccccc2)(c2ccc(Cl)cc2)C(=O)N(Cc2ccccc2)C1=O (centres undefined) |  |  | Activity (Rattus norvegicus [3]): -4%; Activity (Rattus norvegicus [4]): -7%
7 | CC(C)(OC(C(=O)O)(c1ccccc1)c1ccc(Cl)cc1)C(=O)O (centres undefined) | 6 | 33 | 
8 | CC(C)(CNCc1ccc(Cl)cc1)OC(C)(C)CNCc1ccc(Cl)cc1.Cl |  |  | Activity (Rattus norvegicus [5]): -64%; Activity (Rattus norvegicus [6]): -9%; Activity (Rattus norvegicus [3]): -77%; Activity (Rattus norvegicus [7]): -25%; Activity (Rattus norvegicus [4]): -7%; Activity (Rattus norvegicus [8]): -15%
9 | CC(C)(OC(C)(C)C(=O)O)C(=O)O | 4 | -32 | 
10 | COC(=O)C(C)(C)OC(C)(C(=O)OC)c1ccccc1 (centres undefined) | 0 | -3 | 
11 | CC1(C)CN(Cc2ccccc2)CC(C)(C)O1 | -14 | 9 | 
12 | CC(=O)N1CCC(O)(/C=C\C(C)(C)O)CC1 | 21 | 92 | 
13 | CC1(C)CN(Cc2ccccc2)CC(c2ccccc2)(c2ccccc2)O1.Cl | 0 | -15 | 
14 | CC1(C)OC(c2ccccc2)(c2ccccc2)C(=O)N(Cc2ccccc2)C1=O |  |  | Activity (Rattus norvegicus [9]; [17]): -9%; Activity (Rattus norvegicus [10]): -7%
15 | CC1(C)C=CC(C)(c2ccccc2)O1 (centres undefined) | -7 | 27 | 
16 | CC1(C)OC(c2ccccc2)(c2ccccc2)C(=O)N(c2ccccc2)C1=O | -6 | 8 | 
17 | COC(=O)C(C)(C)OC1(C(=O)OC)CCCCC1 | -8 | 8 | 
18 | COC(=O)C(C)(C)OC(C)(C(=O)OC)c1ccc(Cl)cc1 (centres undefined) | 29 | 9 | 
19 | CC1(C)CN(Cc2ccc(Cl)cc2)CC(c2ccccc2)(c2ccccc2)O1 | 12 | -45 | 
20 | CC1(C)C=CC(c2ccccc2)(c2ccc(Cl)cc2)O1 (centres undefined) |  |  | Activity (Rattus norvegicus [9]; [17]): -11%; Activity (Rattus norvegicus [10]): -17%
21 | CC1(C)C=CC(c2ccncc2)(c2ccc(Cl)cc2)O1 (centres undefined) | 32 | -65 | 

Row | SMILES | Activity (Rattus norvegicus [1]) [%] | Activity (Rattus norvegicus [2]) [%] | other results
22 | CN1CCC(OC(=O)C(Oc2ccc(Cl)cc2)Oc2ccc(Cl)cc2)CC1 [LIFIBRATE] |  |  | Activity (Rattus norvegicus [11]): -30%; Activity (Rattus norvegicus [12]): -50%
23 | OC1(CCC(O)(c2ccccc2)c2ccccc2)CCCCC1 | -5 | 74 | 
24 | CN1CCC(O)(/C=C\C2(O)CCN(C)CC2)CC1 |  |  | Activity (Rattus norvegicus [13]): -28%; Activity (Rattus norvegicus [14]): -17%
25 | CC(=O)N1CCC2(CC1)CCC(C)(C)O2 |  |  | Activity (Rattus norvegicus [3]): -39%; Activity (Rattus norvegicus [4]): -11%
26 | CN1CCC(O)(C#CC(C)(C)O)CC1 | 20 | 86 | 
27 | CC1(C)OC(C)(C)C(=O)N(Cc2ccccc2)C1=O | 35 | 51 | 
28 | CC1(C)OC(c2ccccc2)(c2ccc(Cl)cc2)/C(=N\O)C1=O (centres undefined) | -6 | -29 | 
29 | CC1(C)OC(c2ccncc2)(c2ccc(Cl)cc2)C2OC21 (centres undefined) |  |  | Activity (Rattus norvegicus [9]; 60 mg/kg): -8% and -6%
30 | CC1(C)OC(c2ccccc2)(c2ccccc2)C(=O)N(Cc2ccc(Cl)cc2)C1=O | -9 | -16 | 
31 | CN1CCC(O)(C#CC2(O)CCN(C)CC2)CC1 | 19 | 43 | 
32 | CC1(C)OC(C)(c2ccccc2)C2OC21 (centres undefined) |  |  | Activity (Rattus norvegicus [3]): -6%; Activity (Rattus norvegicus [4]): -11%
33 | CC(OC1(C(=O)O)CCCCC1)(C(=O)O)c1ccccc1 (centres undefined) | 28 | -2 | 
34 | CC(C)(OC(C(=O)O)(c1ccccc1)c1ccccc1)C(=O)O | -11 | 8 | 
35 | CN1CCC(O)(CCC2(O)CCN(C)CC2)CC1 | -4 | 29 | 
36 | CC1(C)OC(c2ccccc2)(c2ccc(Cl)cc2)C2OC21 (centres undefined) |  |  | Activity (Rattus norvegicus [1]; 120 mg/kg): -11% and -12%
37 | CC(C)(O)C#CC(C)(O)c1ccc(Cl)cc1 (centres undefined) | 11 | 6 | 
38 | CC1(C)OC(C)(C)C(=O)N(Cc2ccc(Cl)cc2)C1=O | -3 | 50 | 
39 | CN1CCC(O)(/C=C\C(C)(C)O)CC1.Cl | -4 | -10 | 
40 | CC(=O)N1CCC(O)(CCC(C)(C)O)CC1 | -7 | -22 | 
41 | CCOC(=O)C(C)(C)Oc1ccc(Cl)cc1 [CLOFIBRATE] |  |  | Activity (Rattus norvegicus [15]): -49%; Activity (Rattus norvegicus [16]): -34%
